Measured values as given in paper PMC11336475 (Heliyon, 2024).

Tests used:
[1] = DPPH radical scavenging assay; details: for Inhibition% ± SEM: DPPH, measured at 400 μM, 3 repetitions; for EC50: DPPH radical scavenging
Method in brief: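 DPPH solution (110 μM) mixed with samples at various concentrations and kept in the dark for 30 min. Absorbance read at 517 nm. Percent inhibition and EC50 calculated from absorbance changes. Each concentration run in triplicate.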

tyrosinase enzyme = tyrosinase enzyme (Agaricus bisporus, UniProt C7FF04); assay: Kinetic study of tyrosinase inhibition; assay type: biochemical; details: Lineweaver-Burk plot, L-DOPA substrate; Km increased, Vmax constant
Sequence of tyrosinase enzyme (C7FF04 2-392): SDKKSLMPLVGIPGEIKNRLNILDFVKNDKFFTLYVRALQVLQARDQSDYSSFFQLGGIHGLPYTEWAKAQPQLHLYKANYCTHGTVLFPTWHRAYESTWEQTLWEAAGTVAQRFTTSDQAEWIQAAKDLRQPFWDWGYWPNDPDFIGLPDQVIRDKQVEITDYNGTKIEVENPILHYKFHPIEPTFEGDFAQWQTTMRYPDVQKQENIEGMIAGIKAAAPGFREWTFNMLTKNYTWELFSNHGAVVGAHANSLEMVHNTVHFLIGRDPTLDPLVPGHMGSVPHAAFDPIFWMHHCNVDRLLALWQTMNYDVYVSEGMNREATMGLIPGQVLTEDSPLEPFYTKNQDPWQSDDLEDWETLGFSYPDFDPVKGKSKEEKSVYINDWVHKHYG

Structure (SMILES)	Inhibition% ± SEM [1]	type of inhibition (tyrosinase enzyme)	EC50 [1]
Cc1c(O)c(=O)ccn1-c1cccc(C(=O)N/N=C/c2ccc(O)c(O)c2)c1 [Compound 6a, (E)-N'-(3,4-dihydroxybenzylidene)-3-(3-hydroxy-2-methyl-4-oxopyridin-1(4H)-yl) benzohydrazide]	90.06 ± 3.75%		
COc1cc(/C=N/NC(=O)c2cccc(-n3ccc(=O)c(O)c3C)c2)ccc1O [Compound 6b, (E)-3-(3-Hydroxy-2-methyl-4-oxopyridin-1(4H)-yl)-N'-(4-hydroxy-3-methoxybenzylidene)benzohydrazide]	84.64 ± 2.68%	competitive inhibitor	
COc1cccc(/C=N/NC(=O)c2cccc(-n3ccc(=O)c(O)c3C)c2)c1O [Compound 6c, (E)-3-(3-Hydroxy-2-methyl-4-oxopyridin-1(4H)-yl)-N'-(2-hydroxy-3-methoxybenzylidene) benzohydrazide]	48.06 ± 2.25%		> 400 µM
COc1cc(OC)c(/C=N/NC(=O)c2cccc(-n3ccc(=O)c(O)c3C)c2)c(OC)c1 [Compound 6d, (E)-3-(3-Hydroxy-2-methyl-4-oxopyridin-1(4H)-yl)-N'-(2,4,6-trimethoxybenzylidene)benzohydrazide]	35.16 ± 1.37%		> 400 µM
Cc1c(O)c(=O)ccn1-c1cccc(C(=O)N/N=C/c2ccccc2Br)c1 [Compound 6e, (E)-N'-(2-bromobenzylidene)-3-(3-hydroxy-2-methyl-4-oxopyridin-1(4H)-yl)benzohydrazide]	19.59 ± 1.76%		> 400 µM
Cc1c(O)c(=O)ccn1-c1cccc(C(=O)N/N=C/c2ccccc2C(=O)O)c1 [Compound 6f, (E)-2-((2-(3-(3-Hydroxy-2-methyl-4-oxopyridin-1(4H)-yl)benzoyl) hydrazono)methyl) benzoic acid]	35.01 ± 5.71%		> 400 µM
Cc1c(O)c(=O)ccn1-c1cccc(C(=O)N/N=C/c2cccc(Cl)c2)c1 [Compound 6g, (E)-N'-(3-chlorobenzylidene)-3-(3-hydroxy-2-methyl-4-oxopyridin-1(4H)-yl) benzohydrazide]	44.20 ± 2.41%		> 400 µM
Cc1c(O)c(=O)ccn1-c1cccc(C(=O)NN=Cc2c(Cl)cccc2Cl)c1 [Compound 6h, N'-(2,6-dichlorobenzylidene)-3-(3-hydroxy-2-methyl-4-oxopyridin-1(4H)-yl)benzohydrazide]	44.55 ± 0.91%		> 400 µM
Cc1c(O)c(=O)ccn1-c1cccc(C(=O)N/N=C/c2cc(Cl)ccc2[N+](=O)[O-])c1 [Compound 6i, (E)-N'-(5-chloro-2-nitrobenzylidene)-3-(3-hydroxy-2-methyl-4-oxopyridin-1(4H)-yl)benzohydrazide]	67.65 ± 0.85%		174 µM
Cc1c(O)c(=O)ccn1-c1cccc(C(=O)N/N=C/Cc2ccccc2)c1 [Compound 6j, (E)-3-(3-Hydroxy-2-methyl-4-oxopyridin-1(4H)-yl)-N'-(2-phenylethylidene)benzohydrazide]	68.59 ± 1.14%		
O=c1c(O)c(-c2ccc(O)c(O)c2)oc2cc(O)cc(O)c12 [Quercetin, reference compound]			8.98 ± 0.05 µM
